Legend:
[1] = read-out: IC50 broad anticancer activity; cited from earlier work
MCF-7 = assay: MTT cytotoxicity assay; type: cell-based; settings: Homo sapiens, MCF7, 48 h, read-out: IC50 MCF-7
Procedure, shortened: (§1)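 Human cancer (A549, MCF-7) and normal (MCF-10A, THLE2, WISH) lines cultured in RPMI-1640/DMEM with L-glutamine, 10% FBS and 1% penicillin-streptomycin at 37 °C, 5% CO2. […] MTT absorbance read at […]. IC50 taken from concentration-viability curves.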

A549 = assay: MTT cytotoxicity assay; type: cell-based; settings: Homo sapiens, A549, 48 h, read-out: IC50 A549
Procedure, shortened: as §1

Topoisomerase II = Topoisomerase II (Homo sapiens, UniProt P11388); assay: Topo II inhibition assay; type: biochemical
Chain of Topoisomerase II (P11388 whole entry): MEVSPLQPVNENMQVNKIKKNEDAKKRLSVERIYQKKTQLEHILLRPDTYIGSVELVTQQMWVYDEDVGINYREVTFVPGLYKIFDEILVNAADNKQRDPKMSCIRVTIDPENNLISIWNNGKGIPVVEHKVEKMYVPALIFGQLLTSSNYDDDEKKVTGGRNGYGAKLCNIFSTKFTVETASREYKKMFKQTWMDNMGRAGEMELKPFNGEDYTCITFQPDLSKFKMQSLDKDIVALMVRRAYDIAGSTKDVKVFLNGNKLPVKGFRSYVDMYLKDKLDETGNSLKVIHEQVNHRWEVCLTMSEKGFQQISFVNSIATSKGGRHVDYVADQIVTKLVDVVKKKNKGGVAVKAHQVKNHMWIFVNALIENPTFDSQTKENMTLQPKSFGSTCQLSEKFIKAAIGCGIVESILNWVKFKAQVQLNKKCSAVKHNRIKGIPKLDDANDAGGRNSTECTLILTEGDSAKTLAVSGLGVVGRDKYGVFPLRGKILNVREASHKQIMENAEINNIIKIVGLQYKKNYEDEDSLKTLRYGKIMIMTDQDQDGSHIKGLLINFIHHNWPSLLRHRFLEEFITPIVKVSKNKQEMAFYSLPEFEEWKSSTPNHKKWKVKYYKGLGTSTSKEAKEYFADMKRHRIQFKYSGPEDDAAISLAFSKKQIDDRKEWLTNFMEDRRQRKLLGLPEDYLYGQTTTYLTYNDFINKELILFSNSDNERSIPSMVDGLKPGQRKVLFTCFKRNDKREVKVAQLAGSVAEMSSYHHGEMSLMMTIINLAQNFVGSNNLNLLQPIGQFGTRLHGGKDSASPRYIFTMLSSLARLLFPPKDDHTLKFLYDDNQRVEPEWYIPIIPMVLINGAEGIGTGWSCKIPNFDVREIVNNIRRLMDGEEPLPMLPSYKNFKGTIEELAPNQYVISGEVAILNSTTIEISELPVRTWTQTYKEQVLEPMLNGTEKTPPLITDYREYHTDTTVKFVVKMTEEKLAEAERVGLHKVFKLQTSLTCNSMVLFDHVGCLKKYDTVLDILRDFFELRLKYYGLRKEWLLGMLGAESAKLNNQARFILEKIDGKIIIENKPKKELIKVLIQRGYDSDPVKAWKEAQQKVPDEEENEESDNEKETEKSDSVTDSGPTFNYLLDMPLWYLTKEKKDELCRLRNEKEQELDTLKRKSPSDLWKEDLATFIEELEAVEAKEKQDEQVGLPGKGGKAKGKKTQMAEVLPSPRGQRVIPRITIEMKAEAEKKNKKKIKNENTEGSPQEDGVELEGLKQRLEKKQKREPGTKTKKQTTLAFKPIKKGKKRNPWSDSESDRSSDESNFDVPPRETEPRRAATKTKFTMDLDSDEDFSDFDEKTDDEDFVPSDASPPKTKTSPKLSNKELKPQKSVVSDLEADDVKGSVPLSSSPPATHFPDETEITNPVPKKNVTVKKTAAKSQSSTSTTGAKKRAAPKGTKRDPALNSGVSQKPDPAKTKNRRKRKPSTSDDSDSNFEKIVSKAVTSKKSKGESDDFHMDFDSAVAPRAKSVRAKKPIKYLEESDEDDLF

SMILES	IC50 [1] [µM]	IC50 (MCF-7) [µM]	IC50 (A549) [µM]	IC50 (Topoisomerase II) [µM]
CCN1C(=O)C(=Cc2ccccc2)SC1=S [BTR-1, 5-Benzylidene-3-ethyl rhodanine]	< 10	–	–	–
CC(=O)OC[C@H]1O[C@@H](N2C(=O)/C(=C/c3ccccc3)SC2=S)[C@H](OC(C)=O)[C@@H](OC(C)=O)[C@@H]1OC(C)=O [Compound 11a, 5-((Z)-Benzylidene)-3-(2′,3′,4′,6′-tetra-O-acetyl-β-D-glucopyranosyl)-2-thioxo-4-thiazolidinone]	–	3.7 ± 0.13	9.8 ± 0.11	7.6 ± 0.24
